This passage reports Ki results from ChEMBL document CHEMBL1144025, “1,3-Dipropyl-8-(1-phenylacetamide-1H-pyrazol-3-yl)-xanthine derivatives as highly potent and selective human A(2B) adenosine receptor antagonists” (Bioorg Med Chem, 2008).

Assay type in all cases: cell-based
The target of one assay is T1, Adenosine receptor A3 (Homo sapiens, UniProt P0DMS8).
T1 sequence (P0DMS8 whole entry): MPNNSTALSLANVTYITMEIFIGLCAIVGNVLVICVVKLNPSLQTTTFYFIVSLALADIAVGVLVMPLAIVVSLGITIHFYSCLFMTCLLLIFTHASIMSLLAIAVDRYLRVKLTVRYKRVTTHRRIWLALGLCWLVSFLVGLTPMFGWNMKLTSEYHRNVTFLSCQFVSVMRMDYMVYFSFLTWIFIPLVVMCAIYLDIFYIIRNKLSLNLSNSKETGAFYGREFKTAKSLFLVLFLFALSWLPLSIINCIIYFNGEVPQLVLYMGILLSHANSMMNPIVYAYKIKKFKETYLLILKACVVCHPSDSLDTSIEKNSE
Briefly: Displacement of [3H]MRE3008F20 from human adenosine A3 receptor expressed in CHO cells. A digest of the protocol: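 Membranes (50 µg protein/assay) in 50 mM Tris-HCl, 10 mM MgCl2, 1 mM EDTA, pH 7.4, incubated 120 min at 4 °C with [³H]MRE3008F20 and at least 6–8 ligand concentrations. Nonspecific binding defined with 1 µM MRE 3008F20. Glass fiber filtration and counting. Ki via Cheng-Prusoff; n = 3–6.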
In general terms: Loss of bound radioactivity is the signal in a displacement assay; it reports binding, not function.

The next assay deals with Adenosine receptor A2a (Homo sapiens, UniProt P29274). Briefly: Displacement of [3H]ZM-241385 from human adenosine A2A receptor expressed in CHO cells. A digest of the protocol: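 Membranes (50 µg protein/assay) in 50 mM Tris-HCl, 10 mM MgCl2, pH 7.4, incubated 60 min at 4 °C with [³H]ZM241385 and at least 6–8 concentrations of compound. Nonspecific binding defined with 1 µM ZM 241385. GF/B filtration and counting. Ki by Cheng-Prusoff; n = 3–6.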
Adenosine receptor A2a, sequence (P29274 whole entry): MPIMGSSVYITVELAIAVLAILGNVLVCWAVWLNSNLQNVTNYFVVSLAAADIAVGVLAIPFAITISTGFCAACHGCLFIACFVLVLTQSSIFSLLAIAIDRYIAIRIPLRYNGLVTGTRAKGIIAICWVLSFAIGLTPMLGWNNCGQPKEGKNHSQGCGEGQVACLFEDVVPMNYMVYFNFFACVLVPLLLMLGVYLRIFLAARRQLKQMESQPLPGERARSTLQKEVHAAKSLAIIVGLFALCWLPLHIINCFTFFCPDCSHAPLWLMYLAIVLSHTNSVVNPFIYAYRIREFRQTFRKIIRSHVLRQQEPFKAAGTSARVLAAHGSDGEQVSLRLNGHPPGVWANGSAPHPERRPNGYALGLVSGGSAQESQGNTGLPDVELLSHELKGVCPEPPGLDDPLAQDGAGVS

A further assay deals with T2, Adenosine receptor A1 (Homo sapiens, UniProt P30542).
T2 sequence (P30542 whole entry): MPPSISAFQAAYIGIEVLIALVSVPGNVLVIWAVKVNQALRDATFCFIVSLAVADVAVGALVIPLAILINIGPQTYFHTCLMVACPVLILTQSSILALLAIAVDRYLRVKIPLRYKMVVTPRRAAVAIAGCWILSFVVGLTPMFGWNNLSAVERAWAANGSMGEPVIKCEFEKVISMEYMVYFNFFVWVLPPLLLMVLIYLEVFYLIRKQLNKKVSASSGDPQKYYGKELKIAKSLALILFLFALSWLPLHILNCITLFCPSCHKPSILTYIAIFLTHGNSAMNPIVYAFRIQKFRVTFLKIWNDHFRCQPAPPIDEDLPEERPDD
The experiment in a line: Displacement of [3H]DPCPX from human adenosine A1 receptor expressed in CHO cells.

In another assay the target is T3, Adenosine receptor A2b (Homo sapiens, UniProt P29275).
T3 sequence (P29275 whole entry): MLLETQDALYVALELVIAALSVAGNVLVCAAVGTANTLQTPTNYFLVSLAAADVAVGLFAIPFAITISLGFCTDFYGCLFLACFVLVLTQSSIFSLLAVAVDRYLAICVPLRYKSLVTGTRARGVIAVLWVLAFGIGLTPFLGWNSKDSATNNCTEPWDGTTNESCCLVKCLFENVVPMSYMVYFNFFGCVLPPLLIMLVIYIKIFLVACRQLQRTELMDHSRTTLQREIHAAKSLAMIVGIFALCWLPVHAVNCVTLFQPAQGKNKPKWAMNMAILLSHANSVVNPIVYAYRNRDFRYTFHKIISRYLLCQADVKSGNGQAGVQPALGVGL
The experiment in a line: Displacement of [3H]MRE2029F20 from human adenosine A2B receptor expressed in HEK293 cells. A digest of the protocol: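 Membranes (50 µg protein/assay) in 50 mM Tris-HCl, 10 mM MgCl2, 1 mM EDTA, pH 7.4, incubated 120 min at 4 °C with [³H]MRE2029F20 and at least 6–8 compound concentrations. Nonspecific binding defined with 1 µM MRE 2029F20. GF/B filtration, scintillation counting. Ki via Cheng-Prusoff; n = 3–6.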

Broadly, the Ki is the dissociation constant of the complex between target and ligand, obtained from inhibition or displacement. For the compound `CCCn1c(=O)c2[nH]c(-c3cc(C)n(CC(=O)Nc4cccc(Cl)c4)n3)nc2n(CCC)c1=O`, the inhibition constant Ki on Adenosine receptor A3 was over 1 µM.
As for `CCCn1c(=O)c2[nH]c(-c3cc(C)n(CC(=O)Nc4ccc(Cl)cc4)n3)nc2n(CCC)c1=O`, the Ki on Adenosine receptor A2a, at Adenosine receptor A3 and on Adenosine receptor A1 was over 1 µM each time.
For the compound `CCCn1c(=O)c2[nH]c(-c3nn(CC(=O)Nc4ccc(Cl)cc4)c(C)c3Cl)nc2n(CCC)c1=O`, the Ki on Adenosine receptor A3 was over 1 µM.
With `CCCn1c(=O)c2[nH]c(-c3ccn(CC(=O)Nc4ccc(Cl)cc4)n3)nc2n(CCC)c1=O`, the inhibition constant Ki on Adenosine receptor A3 is over 1 µM.
For the compound `CCCn1c(=O)c2[nH]c(-c3cc(C)n(CC(=O)Nc4ccc(Br)cc4)n3)nc2n(CCC)c1=O`, the Ki on Adenosine receptor A2a, on Adenosine receptor A3 and at Adenosine receptor A1 was over 1 µM each time.
`CCCn1c(=O)c2[nH]c(-c3nn(CC(=O)Nc4ccc(Cl)cc4)c(C)c3Br)nc2n(CCC)c1=O` displayed a Ki on Adenosine receptor A3 of over 1 µM.
The same measure, in the same setting: next, `CCCn1c(=O)c2[nH]c(-c3cc(C)n(CC(=O)Nc4ccc(I)cc4)n3)nc2n(CCC)c1=O`: over 1 µM; `CCCn1c(=O)c2[nH]c(-c3cc(C)n(CC(=O)Nc4ccc(C)cc4)n3)nc2n(CCC)c1=O`: over 1 µM; `CCCn1c(=O)c2[nH]c(-c3cc(C)n(CC(=O)Nc4ccc(F)cc4)n3)nc2n(CCC)c1=O`: over 1 µM.
Still for that read-out and setting: the same measure for `CCCn1c(=O)c2[nH]c(-c3cc(C)n(CC(=O)Nc4ccccc4)n3)nc2n(CCC)c1=O`: over 1 µM.
Take `CCCn1c(=O)c2[nH]c(-c3cc(C)n(CC(=O)Nc4ccc(N(C)C)cc4)n3)nc2n(CCC)c1=O`: the Ki on Adenosine receptor A2b and on Adenosine receptor A3 was over 1 µM each time.
`CCCn1c(=O)c2[nH]c(-c3cc(OCC(=O)Nc4ccc(OC)c(OC)c4)nn3C)nc2n(CCC)c1=O`: the Ki on Adenosine receptor A2a, at Adenosine receptor A3 and at Adenosine receptor A1 was over 1 µM throughout.
As for `CCCn1c(=O)c2[nH]c(-c3cc(CC)n(CC(=O)Nc4ccc(Cl)cc4)n3)nc2n(CCC)c1=O`, the Ki on Adenosine receptor A2b and at Adenosine receptor A3 was over 1 µM throughout.
At Adenosine receptor A3, `CCCn1c(=O)c2[nH]c(-c3cc(C)n(CC(=O)Nc4ccc(OC)c(OC)c4)n3)nc2n(CCC)c1=O` displayed a Ki of over 1 µM.
On to `CCCn1c(=O)c2[nH]c(-c3cc(C)n(CC(=O)Nc4cccc5ccccc45)n3)nc2n(CCC)c1=O`, for which the Ki on Adenosine receptor A2b and at Adenosine receptor A3 was over 1 µM in each case.
In the case of `CCCn1c(=O)c2[nH]c(-c3nn(CC(=O)Nc4ccc(Cl)cc4)c(C)c3I)nc2n(CCC)c1=O`, the Ki on Adenosine receptor A2b and at Adenosine receptor A3 was over 1 µM each time.
`CCCn1c(=O)c2[nH]c(-c3cc(C)n(CC(=O)Nc4ccc(Cl)c(Cl)c4)n3)nc2n(CCC)c1=O` gave a Ki on Adenosine receptor A3 of over 1 µM.
`CCCn1c(=O)c2[nH]c(-c3cc(C)n(CC(=O)Nc4ccc(OC)cc4)n3)nc2n(CCC)c1=O` returned a Ki at Adenosine receptor A3 of over 1 µM.
On to `CCCn1c(=O)c2[nH]c(-c3cc(C)n(CC(=O)Nc4cccc(OC)c4)n3)nc2n(CCC)c1=O`, for which, at Adenosine receptor A3, the Ki is over 1 µM.
Same read-out and setting: next, `CCCn1c(=O)c2[nH]c(-c3cc(C)n(CC(=O)Nc4ccc(C)c(C)c4)n3)nc2n(CCC)c1=O`: over 1 µM.
